About 4,400 (1.5%) of roughly 300,000 compounds were called active.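 Rule for the calls: active = mean inhibition across valid replicates above about 55% (limit read from the data); inconclusive = mean below that limit but half or more replicates reach it; inactive = mean below it, under half of replicates reach it.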 Only a selection was taken, and actives are over-represented in it overall.
experiment: inhibitors of intracellular T. cruzi growth, primary screen, luminescence, NIH3T3 host cells (AID 1885);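 note: signal also drops with host cell toxicity which is not excluded here; 0% = plate median of DMSO wells and 100% = zero luminescence signal; higher percent means less beta-gal luminescence so fewer parasites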; details: T. cruzi beta-gal in NIH3T3, luminescence, 90 h; active compounds read high; concentration not given here
Outline: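 System: mouse NIH/3T3 fibroblasts infected with β-gal-expressing T. cruzi Tulahuen C4 / Input: NIH/3T3 cells, 5,000 per well / Buffer or medium: Low-serum DMEM with 2% FBS / Probe or stimulus: 5000 reporter trypomastigotes per well / Schedule: ≥90 h infection period, 3 h prior cell attachment / Measured by: GalScreen luminescence, 60 min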

| Compound | inhibition |
| --- | --- |
| CCCCn1c(N)c(N(CCC(C)C)C(=O)c2ccc(COc3ccccc3)o2)c(=O)[nH]c1=O | 0.734% (inactive) |
| Cn1c(=O)n(C)c2cc(NS(=O)(=O)c3ccc(F)cc3)ccc21 | 2.2% (inactive) |
| CCOc1ccc(S(=O)(=O)Nc2nc3cc(OC)ccc3s2)cc1 | -7.46% (inactive) |
| Cc1nn(C)cc1S(=O)(=O)N1CCN(c2ccc(F)cc2)CC1 | 2.42% (inactive) |
| COc1ccccc1C(=O)NC(=O)COC(=O)C1CC1 | 5.64% (inactive) |
| OC(CNCC1CCCO1)Cn1c2ccc(Br)cc2c2cc(Br)ccc21 (stereo not drawn) | 55.2% (active) |
| COc1ccc(C2=NN(C(=O)c3cccnc3)C(c3ccccc3)C2)cc1 (stereo not drawn) | 3.02% (inactive) |
| O=C(Cn1cnc([N+](=O)[O-])n1)NCCc1ccccc1 | 76.4% (active) |
| COCCN1C(=O)N(c2ccc(Cl)cc2)C(=O)C1CC(=O)Nc1cc(OC)cc(OC)c1 (stereo not drawn) | -12.9% (inactive) |
| CN(C)C(CNC(=O)c1cccc(S(=O)(=O)Nc2ccc(Br)cc2)c1)c1ccco1 (stereo not drawn) | 20.3% (inactive) |
| COc1ccc(C(=O)COC(=O)COc2ccc(C)c(C)c2)cc1 | 4.19% (inactive) |
| CC1(c2ccccc2)NC(=O)N(CC(=O)Nc2cc(Cl)ccc2N2CCOCC2)C1=O (stereo not drawn) | 5.62% (inactive) |
| NC(N)=Nc1nc(-c2ccccc2)c2cc(Cl)ccc2n1 | 65.4% (active) |
| CC(C)C(c1nnnn1C1CCCCC1)N1CCN(C(=O)c2ccco2)CC1 (stereo not drawn) | -11.6% (inactive) |
| O=C(COc1ccccc1)Nc1ccc(F)cc1 | -10.9% (inactive) |
| COCCNc1nc(-c2ccccc2)nc2c1oc1ccccc12 | 36.8% (inactive) |
| Cn1nc([N+](=O)[O-])nc1Sc1ccc(C(C)(C)C)cc1 | 27% (inactive) |
| CCN(CC)C(=O)CSC1c2ccccc2C(=O)N1c1ccccc1 (stereo not drawn) | -17.2% (inactive) |
| O=C(OCCOCn1cc(Br)c(=O)[nH]c1=O)c1ccccc1 | -6.18% (inactive) |
| O=C(CSc1cccc2cccnc12)N/N=C/c1cccnc1 | 64.7% (active) |

| Compound | inhibition |
| --- | --- |
| Cc1ccc(S(=O)(=O)N(C)C)cc1NC(=O)COC(=O)/C=C/c1cccs1 | -8.51% (inactive) |
| CC(C)(C)c1cc(C(=O)N/N=C/c2ccc([N+](=O)[O-])s2)n[nH]1 | 57.6% (active) |
| Nc1scc[n+]1Cc1cccc2cccnc12 | -1.61% (inactive) |
| C=CC1=C(C(=O)O)N2C(=O)[C@@H](NC(=O)/C(=N/OCC(=O)O)c3csc(N)n3)[C@H]2SC1 | -7.4% (inactive) |
| CCN1CCN(c2ccc(S(=O)(=O)N3CCCCC3)cc2NC(=O)Cc2c(Cl)cccc2Cl)CC1 | 65.7% (active) |
| CN1CCN(NC(=O)c2ccc(S(=O)(=O)N3CCCCCC3)cc2)CC1 | 68.3% (active) |
| Fc1cc(Br)ccc1NC(=S)Nc1cccnc1 | -15.3% (inactive) |
| Cc1ccc(C(C)(C)C)c(OCCCCN2CCCC2)c1 | 27.7% (inactive) |
| CSc1cccc(NC(=S)N(Cc2ccccc2)Cc2ccccn2)c1 | 2.49% (inactive) |
| Cc1cc(C)c(NC(=O)C[N+](C)(C)CC(O)COc2cccc3ccccc23)c(C)c1 (stereo not drawn) | 39.6% (inactive) |
| Cc1ccc(NC(=O)c2c(NC(=O)CCC(=O)O)sc3c2CCCCC3)cc1 | -8.68% (inactive) |
| CCCNC(=O)CCc1c(C)nc2c(c(C)nn2-c2ccc(C)cc2)c1C | 63.7% (active) |
| CC(=O)NCCC(=O)Nc1nc(-c2ccc3c(c2)OCCO3)cs1 | -11.7% (inactive) |
| C/[N+]([O-])=C\c1ccc([N+](=O)[O-])o1 | 67% (active) |
| Cc1ccc(C(=O)OC(C)CN2CCOCC2)cc1 (stereo not drawn) | -11.2% (inactive) |
| Cn1c(=O)c(=O)n(C)c2cc(S(=O)(=O)NCCc3ccccc3)ccc21 | -8.33% (inactive) |
| Cc1c(C)n2c(SCC(=O)NC3CCCC3)nnc2[nH]c1=O | -14.6% (inactive) |
| COc1ccc(C2=NN(C(C)=O)C(c3ccccc3)C2)cc1 (stereo not drawn) | -1.39% (inactive) |
| O=C1c2ccccc2S(=O)(=O)c2cc(N3CCN(c4ccccn4)CC3)ccc21 | -2.13% (inactive) |
| CCC(=O)Nc1nc2ccccc2n1Cc1ccccc1C | 45.5% (inactive) |

| Compound | inhibition |
| --- | --- |
| COc1ccc(C(CNC(=O)c2ccc(NS(=O)(=O)c3ccc(F)c(C)c3)cc2)N(C)C)cc1 (stereo not drawn) | 3.47% (inactive) |
| COc1cccc2sc(N(CCCN(C)C)C(=O)C(c3ccccc3)c3ccccc3)nc12 | 31.5% (inactive) |
| N=c1c2c(-c3ccccc3)c(-c3ccccc3)n(Cc3ccccc3)c2ncn1CCCO | 70.5% (active) |
| CC1=C/C(=N\OS(=O)(=O)c2ccccc2)C=CC1=O | 68.7% (active) |
| COC(=O)COc1ccc2c(c1C)O/C(=C\c1ccco1)C2=O | 0.57% (inactive) |
| COc1ccccc1CNC(=O)COn1nnc2ccc(S(=O)(=O)N3CCOCC3)cc21 | 3.8% (inactive) |
| CC(Sc1nnc(-c2ccccc2F)n1C1CC1)C(N)=O (stereo not drawn) | -10.8% (inactive) |
| COc1cc(C(=O)NCC(=O)NCCSc2ccc(Br)cc2)cc(OC)c1OC | -6.77% (inactive) |
| O=C(CNS(=O)(=O)c1ccccc1)N1CCN(C(=O)c2ccco2)CC1 | -1.99% (inactive) |
| CN(CCOc1ccccc1)C(=O)c1cc(COc2c(F)cccc2F)on1 | -2.25% (inactive) |
| CC(Nc1nc(N2CCOCC2)nc2ccccc12)c1ccccc1 (stereo not drawn) | 31.7% (inactive) |
| O=C(Nc1cccc2cccnc12)c1cccc(Cl)c1 | -33.4% (inactive) |
| CN(C1CCS(=O)(=O)C1)S(=O)(=O)c1ccc2ccccc2c1 (stereo not drawn) | -3.79% (inactive) |
| NC(=O)Cn1nc([N+](=O)[O-])nc1Oc1ccc(Br)cc1 | 88.1% (active) |
| O=C(COC(=O)c1ncc(Cl)c(Cl)c1Cl)NC1CCS(=O)(=O)C1 (stereo not drawn) | -20.7% (inactive) |
| O=C(CNC(=O)c1ccccc1Br)NCCSc1ccc(Br)cc1 | -2.64% (inactive) |
| Cc1cc(-n2nc(C)cc2C)n2nc(C)c(-c3ccccc3)c2n1 | 14.4% (inactive) |
| O=C(NCCNc1ccc([N+](=O)[O-])cc1)c1cccc2c(Br)cccc12 | 5.94% (inactive) |

Reference: PubChem BioAssay AID1885 (Broad Institute, 2009)
